Source: PubChem BioAssay (several laboratories)
CHOP UPR activ = activators of apoptotic arm of unfolded protein response (CHOP); CHO-CHOP luciferase reporter, UPR activation, luminescence; percent of tunicamycin response over DMSO baseline; activation, % at 10 µM; actives 0.34% (n = 330,000); AID 449763;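 active = at 10 µM dose, activation of 40% or more, normalized to positive control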;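 note: 100% = tunicamycin at 10 µg/mL and 0% = DMSO alone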
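System: CHO-CHOP luciferase reporter cell line | Buffer or medium: F12 medium containing 10% fetal bovine serum | Doses: One dose, 10 µM in 0.5% DMSO | Times: 6 h compound exposure at 37 °C after overnight seeding | Signal: Luciferase luminescence | Read-out: % activation vs tunicamycin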
UCH37 DUB inh = inhibitors of human deubiquitinating enzyme UCH37. Q9Y5K5. purified proteasome/UCH37, Ub-AMC cleavage fluorescence. inhibition, % (concentration not given with the values). actives 0.33% (n = 330,000);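 active = mean inhibition over replicate wells above about 20%, limit read from the data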;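 note: 0% = compound-free wells with enzyme and 100% = wells lacking proteasome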
Target sequence (Q9Y5K5 whole entry, looked up): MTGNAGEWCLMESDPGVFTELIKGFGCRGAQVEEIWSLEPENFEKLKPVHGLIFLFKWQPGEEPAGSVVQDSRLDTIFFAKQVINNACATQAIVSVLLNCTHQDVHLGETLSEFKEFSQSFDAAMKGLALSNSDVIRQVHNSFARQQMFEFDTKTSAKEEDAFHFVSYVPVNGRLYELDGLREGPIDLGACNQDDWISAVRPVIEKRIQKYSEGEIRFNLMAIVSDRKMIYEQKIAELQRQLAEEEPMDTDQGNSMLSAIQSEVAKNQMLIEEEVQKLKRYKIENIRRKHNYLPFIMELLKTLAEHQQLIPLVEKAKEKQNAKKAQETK
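Signal – fluorescence, ex 355 nm, em 460 nm · System – Proteasome-bound UCH37 · Input – 0.15 nM proteasome as dispensed · Timing – 30 min preincubation with enzyme, 25 min cleavage at room temperature · Read-out basis – percent inhibition of cleavage signal versus uninhibited and no-proteasome wells · Medium – Tris-HCl pH 7.4 with ATP-MgCl2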
Fh CTSL1 inh = cathepsin L1 inhibition, PFM18AAP counter-screen | recombinant F. hepatica cathepsin L1, Z-Leu-Arg-MCA fluorescence | inhibition, % at 5.96 µM | actives 0.49% (n = 300,000);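 active = inhibition above the mean of all tested compounds plus 3 SD, set per screening campaign, cut at about 17% in these data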;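 note: 0% = plate median of test compound wells and 100% = 1 µM Z-Phe-Ala-diazomethylketone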
UPR XBP1 act = adaptive UPR (XBP1) activation. actives 0.33% (n = 330,000). activation, % at 20 µM. CHO-XBP1 luciferase reporter, IRE1-XBP1 UPR activation, luminescence; percent of tunicamycin response, DMSO as zero;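 active = versus positive control, 20 µM dose yields 30% or more activation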;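 note: 100% = tunicamycin at 10 µg/mL and 0% = DMSO only wells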
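Signal: luciferase luminescence; Assay system: CHO-XBP1 luciferase reporter cells; Amount: one thousand reporter cells per well; Dosing: 20 µM single concentration, DMSO 1%; Benchmarks: high control tunicamycin 10 µg/mL final, low control DMSO vehicle only; Schedule: 6 h compound exposure at 37 °C, 5% CO2; Evaluation: percent activation relative to tunicamycin reference.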
CHOP inh = inhibitors of CHOP induction in ER stress response; inhibition, % at 10 µM; CHO-K1 CHOP-promoter luciferase, tunicamycin-induced, 15-18 h; actives 3.8% (n = 220,000);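 active = compounds that reduced the stress-induced luciferase reporter signal by more than about 70% of percent inhibition, limit read from the data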;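 note: 0% = tunicamycin plus vehicle and 100% = wells without tunicamycin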
* marks the source's active call; other numbers are inactive results; nt = no result given. Many of the other results were omitted from the sample, so hits are more common in it than they were.

SMILES	CHOP UPR activ	UCH37 DUB inh	Fh CTSL1 inh	UPR XBP1 act	CHOP inh
COc1cc(CNCCO)cc(Br)c1OCc1ccccc1Cl	0	nt	-1	3	-30
CN1CCN(C2=C(Cl)C(=O)N(c3cccc(Cl)c3)C2=O)CC1	-2	0	23*	-2	4
O=C(CC(=O)NC1CCCCC1)NN=Cc1cccc2ccccc12	nt	-3	nt	nt	nt
O=C(NN=Cc1ccco1)Nc1cccc(Cl)c1	nt	7	nt	nt	nt
CCCCC(=O)Nc1ccc(Br)cn1	6	2	4	3	-6
COc1cccc(C=NNC(=O)c2cccc([N+](=O)[O-])c2)c1OS(=O)(=O)c1ccc(C)cc1	nt	2	nt	nt	nt
COc1cc(C=NNC(=O)Cc2ccccc2)cc([N+](=O)[O-])c1O	nt	22*	nt	nt	nt
COc1ccc(C=NNC(=O)c2cccnc2)cc1CN1CCOCC1	nt	9	nt	nt	nt
COCCCN1C(=O)c2[nH]nc(-c3ccccc3O)c2C1c1cccc(Cl)c1 (stereo not drawn)	-2	1	0	2	nt
O=C(Cn1ncc2c1-c1ccccc1OC2)Nc1ccc(S(=O)(=O)N2CCCCC2)cc1	3	1	4	0	86*
O=C(O)c1ccc(N2C(=O)c3[nH]nc(-c4ccccc4)c3C2c2ccccc2)cc1 (stereo not drawn)	-2	4	4	0	-10
CCOC(=O)c1c(C)[nH]c(C(=O)CSc2nnc(-c3cccs3)n2Cc2ccccc2)c1C	0	4	-2	17	79*
CON=CCC(=O)Nc1ccc(Cl)c(Cl)c1	nt	-4	nt	nt	nt
Cn1cccc1C(=O)OCc1cc(Cl)cc2c1OCOC2	5	4	1	3	73*
O=c1c(=Nc2ccccc2O)c(=O)c2ccccc12	3	nt	33*	0	-3
CCC(=NNC(=O)CNc1ccc(Cl)cc1C)c1ccccc1	nt	4	nt	nt	nt
COc1ccc(-c2nnc(NC(=O)c3ccc(S(=O)(=O)N4CCc5ccccc5C4)cc3)o2)cc1	10	-4	0	0	71*
Cc1ccc(C=NNC(=O)c2nnn(-c3nonc3N)c2CNc2ccccc2)cc1	nt	6	nt	nt	nt
CCCCCn1c2c(c(=N)c3ccccc31)CCC2	0	-5	1	1	-1
CCCCn1c(=O)c2ccccc2c2ccccc2c1=O	-2	4	1	1	76*
Cn1c(CC(=O)Nc2ccc(F)cc2)c(Sc2ccccc2)c2ccccc21	1	3	2	1	79*
Cc1ccc(/C(N)=N/OC(=O)c2cc(-c3ccccc3)nc3ccccc23)cc1	4	4	-8	1	43
CN(C(=O)COc1ccccc1C(=O)NCCOc1ccccc1)c1ccccc1	-6	4	-3	-5	79*
COc1ccccc1Nc1nc(NCc2ccco2)c2ccccc2n1	3	-91	-1	1	12
CC1(C)CC(=O)c2cnc(N3CCN(c4ccccc4)CC3)nc2C1	5	-1	-2	-1	87*
SMILES	CHOP UPR activ	UCH37 DUB inh	Fh CTSL1 inh	UPR XBP1 act	CHOP inh
Cc1cc(/C=C(\C#N)c2nc3ccccc3[nH]2)c(C)n1C	8	25*	6	3	42
O=C(Nc1scc(-c2ccccc2)c1C(=O)O)c1ccco1	1	9	0	-4	73*
CCOc1ccc(CNC(=S)NN=Cc2cccnc2)cc1	nt	3	nt	nt	nt
O=C(CSc1nc(N2CCCCC2)nc(N2CCCCC2)n1)Nc1nccs1	-2	4	1	0	77*
COc1ccc(OC)c(-c2cc(C3CCN(c4ncccc4[N+](=O)[O-])CC3)[nH]n2)c1	1	7	1	0	42
Cc1ccc(C)c2c1[nH]c1ccc([N+](=O)[O-])cc12	1	3	3	-3	82*
CC(CCN1CCc2nc(-c3ccccc3)c(-c3ccccc3)cc2C1)=NOC[C@@H](C)[C@H](OCc1ccccc1)C(C)C	nt	3	nt	nt	nt
COC(=O)C1=C(C)N(c2ccc(OC)c(OC)c2)C(=O)C1	0	2	20*	-4	-21
COc1ccc(NC(=O)C(=O)NN=C(C)CC(=O)Nc2ccccn2)c(OC)c1	nt	4	nt	nt	nt
Cc1ccsc1C(=O)NN=Cc1ccc([N+](=O)[O-])cc1	nt	-1	nt	nt	nt
COc1cc(OC)cc(C(=O)NC(=S)NNC(=O)[C@H]2C[C@@H]2c2ccccc2)c1	2	2	3	-4	8
CC(=O)c1sc(N/N=C\c2ccc(Br)cc2)nc1C	5	nt	3	6	24
N#C/C(=C\c1c(Cl)cccc1Cl)c1nc2ccccc2o1	0	4	2	2	13
CC(C)(C)N1C(=O)Cc2c1nc(N)c1c(N)nc(N3CCCCC3CO)c(C#N)c21 (stereo not drawn)	23	-177	105*	-5	-41
CCCCCC(=O)NN=Cc1ccco1	nt	-3	nt	nt	nt
Cc1cc(C)cc(Oc2coc3cc(O)ccc3c2=O)c1	-1	-92	17*	-5	nt
CCOc1cc2c(cc1C(C)(C)C)NC(=O)CS2	-2	2	5	0	85*
CON=Cc1ccc(N2CCN(C(=O)c3ccc(C)cc3)CC2)c([N+](=O)[O-])c1	nt	5	nt	nt	nt
COCCN=c1scc(-c2cc(OC)c(OC)c(OC)c2)n1N=Cc1c(C)[nH]c2ccccc12	nt	3	nt	nt	nt
COc1ccc(C(=O)c2ccc(Br)cc2)cc1	4	1	-2	0	76*
FC(F)(F)c1cccc(-c2nc3nc(Cl)c(Cl)nc3[nH]2)c1	12	nt	0	-5	74*
CCC(=NNc1ccc([N+](=O)[O-])cc1)c1ccccc1	nt	-3	nt	nt	nt
COc1ccccc1C(=O)NN=C(C)CC(=O)Nc1ccc(Nc2ccccc2)cc1	nt	4	nt	nt	nt
O=C1N/C(=C/c2ccc(Br)s2)C(=O)N1c1ccccc1	1	nt	-2	3	96*
O=C(NCc1ccccc1)C1CCN(S(=O)(=O)c2ccc(N3CCCC3=O)cc2)CC1	1	3	17*	-5	nt
O=C(Cn1ncc(Cl)c(Cl)c1=O)c1ccc(Cl)cc1	nt	2	0	nt	102*
CC(C)C(=O)N1CCN(c2ccc(NC(=O)c3ccc([N+](=O)[O-])o3)cc2Cl)CC1	nt	8	nt	nt	16
COc1ccc(S(=O)(=O)N(Cc2ccccc2)Cc2nc3ccccc3c(=O)[nH]2)cc1	-2	-1	-1	0	72*
Cc1ccc2nc(SCc3ccc([N+](=O)[O-])cc3)nc(C)c2c1	-2	3	-5	0	75*
